We go through 13 compounds from publication PMC4090943 (Bioorganic & medicinal chemistry letters, 2014).

Where only a bound is given, the exact number is not on record here.

The target of one data set is rat mGlu5 (Rattus norvegicus, UniProt P31424). Description: Calcium mobilization mGlu5 assay. Type of data set: cell-based. Conditions: HEK293A cells expressing rat mGlu5; EC80 glutamate; average of n ≥ 3.
For data set [1] the following is noted: non-human primate regulatory toxicology studies; cited from earlier work.
For data set [2], the system named is marble burying. The conditions noted are these: mice; ref 7a,d; cited from earlier work.
Data set [3] concerns marble burying. Description: Mouse marble burying model of anxiety. Type of data set: in vivo. The conditions noted are these: mice, IP, 15 minute pretreatment; P < 0.05 vs. vehicle, Dunnett's test. Put shortly: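 Naïve mice given the test compound IP, with a vehicle control group, and then placed with glass marbles in deep bedding. The read-out was the number of marbles buried. n = 7-8 per dose. Each dose group was compared with the vehicle group by Dunnett's test (P < 0.05).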

In data set [4] the test system is 68 clinically relevant GPCRs, ion channels, kinases, and transporters. Description: LeadProfilingScreen radioligand binding assay panel. The conditions noted are these: 10 μM compound; 68 targets.
A short description of data set [5]: Rat PO tissue distribution study. Type of data set: in vivo, male Sprague-Dawley rats. The conditions noted are these: rat PO 10 mg/kg, 60 min. Put shortly:
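Male Sprague-Dawley rats (n=2 per time point) received a single 10 mg/kg oral dose in 10% Tween 80 in 0.5% MC. At 60 min they were euthanized and decapitated, and blood, hepatic portal vein and brain were collected. After protein precipitation, plasma and brain homogenate supernatants were analysed by LC-MS/MS.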

The test system of a further data set is the other seven mGlus. In words: Cell based functional mGlu selectivity assays. The conditions noted are these: 10μM.

Chain of rat mGlu5 (P31424 21-1203): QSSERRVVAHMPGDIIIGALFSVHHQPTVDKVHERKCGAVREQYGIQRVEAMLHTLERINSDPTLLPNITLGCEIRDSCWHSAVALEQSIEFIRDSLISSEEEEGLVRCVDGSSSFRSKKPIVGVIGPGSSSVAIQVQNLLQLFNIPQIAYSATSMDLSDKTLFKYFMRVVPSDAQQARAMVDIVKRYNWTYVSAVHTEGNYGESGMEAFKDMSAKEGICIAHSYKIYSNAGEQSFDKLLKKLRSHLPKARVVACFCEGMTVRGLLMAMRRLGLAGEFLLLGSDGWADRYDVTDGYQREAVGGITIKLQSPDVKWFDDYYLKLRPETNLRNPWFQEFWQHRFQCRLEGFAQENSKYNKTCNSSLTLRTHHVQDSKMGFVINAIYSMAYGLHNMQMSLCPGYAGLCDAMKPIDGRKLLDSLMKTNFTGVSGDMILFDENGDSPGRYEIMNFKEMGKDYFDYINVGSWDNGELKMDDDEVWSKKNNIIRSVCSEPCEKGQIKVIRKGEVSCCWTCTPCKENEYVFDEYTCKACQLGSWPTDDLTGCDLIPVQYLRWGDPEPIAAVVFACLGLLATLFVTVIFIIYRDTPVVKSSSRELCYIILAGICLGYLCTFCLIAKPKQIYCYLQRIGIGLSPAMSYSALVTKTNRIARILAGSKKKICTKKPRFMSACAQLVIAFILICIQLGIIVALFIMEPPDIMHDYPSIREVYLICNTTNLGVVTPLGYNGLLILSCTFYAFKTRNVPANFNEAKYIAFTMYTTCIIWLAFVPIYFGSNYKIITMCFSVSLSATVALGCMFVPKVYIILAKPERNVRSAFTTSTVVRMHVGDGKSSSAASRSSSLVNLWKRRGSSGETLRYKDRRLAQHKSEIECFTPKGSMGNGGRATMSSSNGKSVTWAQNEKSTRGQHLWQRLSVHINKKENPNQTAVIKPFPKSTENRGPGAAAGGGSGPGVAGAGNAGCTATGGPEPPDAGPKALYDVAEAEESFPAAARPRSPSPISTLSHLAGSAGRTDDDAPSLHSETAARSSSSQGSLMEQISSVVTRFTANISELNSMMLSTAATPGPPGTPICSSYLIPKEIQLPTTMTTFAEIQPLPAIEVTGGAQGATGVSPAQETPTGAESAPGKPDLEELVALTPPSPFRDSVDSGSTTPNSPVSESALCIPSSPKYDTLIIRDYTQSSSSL

Regarding `O=C(Nc1cncc(Oc2cncc(F)c2)n1)c1cccnn1` [Compound 61], at rat mGlu5, the “mGlu5 pIC50 (± SEM)” value is under 4.5. As for `O=C(Nc1cncc(Oc2cncc(F)c2)n1)c1cc(F)cc(F)c1` [Compound 46], the “mGlu5 pIC50 (± SEM)” value on rat mGlu5 is recorded as under 4.5. As for `Cc1ccc(C(=O)Nc2cncc(Oc3cncnc3)n2)s1` [Compound 65], on rat mGlu5, the “mGlu5 pIC50 (± SEM)” value is reported as under 4.5. In the case of `O=C(c1ccc(OC(F)F)c(C#Cc2ccccn2)c1)N1Cc2cccnc2C1` [GRN-529], the toxicology finding result in data set [1] is recorded as “biliary epithelial hyperplasia”. On to `CN1CC(=O)NC1=NC(=O)Nc1cccc(Cl)c1` [fenobam], for which the “effect on marble burying” value with marble burying [2] is “inhibit marble burying”. Regarding `Cc1cccc(C#Cc2ccccc2)n1` [MPEP], in the data set on marble burying [2], the “effect on marble burying” value is recorded as “inhibit marble burying”. `N#Cc1cc(F)cc(C(=O)Nc2cncc(Oc3cncc(F)c3)n2)c1` [Compound 50]: at rat mGlu5, the “mGlu5 pIC50 (± SEM)” value was under 4.5. `O=C(Nc1cncc(Oc2cncc(F)c2)n1)c1cccc(Cl)c1F` [Compound 42]: the “mGlu5 pIC50 (± SEM)” value at rat mGlu5 is recorded as under 4.5. Consider `COc1cc(OC)cc(C(=O)Nc2cncc(Oc3cncc(F)c3)n2)c1` [Compound 49], for which, on rat mGlu5, the “mGlu5 pIC50 (± SEM)” value was under 4.5. Take `O=C(Nc1cncc(Oc2cncc(F)c2)n1)c1cc(Cl)cc(Cl)c1` [Compound 47]: at rat mGlu5, the “mGlu5 pIC50 (± SEM)” value is under 4.5. As for `O=C(Nc1cncc(Oc2cncc(F)c2)n1)c1cccnc1` [Compound 60], the “mGlu5 pIC50 (± SEM)” value at rat mGlu5 is reported as under 4.5.

As to `O=C(Nc1cncc(Oc2cncnc2)n1)c1cc(Cl)ccn1` [Compound 68, 4-chloro-N-(6-(pyrimidin-5-yloxy)pyrazin-2-yl)picolinamide], the “doses giving statistically significant inhibition of marble burying” value in the data set with marble burying [3] is on record as “greater than or equal to 10 mg/kg”. In data set [4], the “significant responses (>50% inhibition of radioligand binding) in panel” value is “no significant responses were found”. Besides, in data set [5], the “HPV (hepatic portal vein) concentration” value turned out to be 1.31 µM, the brain concentration was found to be 1450 nM and the plasma concentration was found to be 920 nM. Moreover, in the data set with the other seven mGlus, the “activity against the other seven mGlus” value is “no detectable activity”. Turning to `O=C(Nc1cncc(Oc2cncc(F)c2)n1)c1ccncn1` [Compound 63], at rat mGlu5, the “mGlu5 pIC50 (± SEM)” value was under 4.5.
